# Experimental data collected from several papers.
# Each line is one published result; the experiments were not run side by side.
# Target: LIM domain kinase 2 (LIMK2, Homo sapiens, UniProt P53671)
Compound,assay,conditions,remaining binding [%]
CN(CCCC(F)(F)F)c1nccc(-c2cnn3ncccc23)n1,binding,1 µM,95
CCN1CCN(Cc2ccc(C(=O)Nc3ccc(C)c(Oc4ccc5c(c4)CC(=O)N5)c3)cc2C(F)(F)F)CC1,"binding, competition with immobilised ligand",1 µM,100
CN(c1nccc(-c2cnn3ncccc23)n1)C1CC1,binding,1 µM,100
Nc1ncc2c(n1)-c1c([nH]c3ccc(C#CC4CC4)cc13)CCCC2,"binding, competition with immobilised ligand",1 µM,91
O=C(NCCCN1CCOCC1)c1ccc(Nc2ncc(Cl)c(-c3ccc(Cl)s3)n2)cc1,"binding, competition with immobilised ligand",1 µM,83
CN(C)c1nccc(-c2cnn3ncccc23)n1,binding,1 µM,97
CC1=C(C#N)C(c2ccc3c(c2)c(NC(=O)c2ccccc2C)nn3C)C(C#N)=C(C)N1,"cell-free assay, competition with immobilised ligand",1 µM,99
CNC(=O)[C@@H]1CC[C@@H](n2c(-c3ccc4cnccc4c3)nc3ccc(C(=O)NCc4cccc(C(N)=O)c4)cc32)C1,"binding, competition with immobilised ligand",1 µM,100
FC(F)(F)Oc1cccc(-c2cnc3ccc(-c4ccncc4)nn23)c1,"cell-free assay, competition with immobilised ligand",5 µM,69
O=C(Nc1ccc(Oc2ccc(F)cc2)cc1)N1CCc2ncccc2[C@H]1c1ccc(F)cc1,"cell-free assay, competition with immobilised ligand",1 µM,93
COc1cnc(Nc2cccc(S(N)(=O)=O)c2)nc1N1CCN(c2ccccc2)C(=O)C1,"binding, competition with immobilised ligand",1 µM,100
O=C(NCC1CCOCC1)c1n[nH]cc1NC(=O)c1c(F)cccc1F,"binding, competition with immobilised ligand",1 µM,97
C[C@@H]1CCN(c2nccc(-c3cnn4ncccc34)n2)C1,binding,1 µM,87
O=c1nc(-c2ccccn2)sc2ccccc12,"binding, competition with immobilised ligand",1 µM,100
COc1ncc2cc3ccccc3nc2c1C#N,"cell-free assay, competition with immobilised ligand",5 µM,91
O=C(c1ccc(Nc2nccc(-c3cc4ccccc4s3)n2)cc1)N1CCC(N2CCCC2)CC1,"binding, competition with immobilised ligand",1 µM,47
O=S(=O)(NC1CCC(c2cc(F)ccc2F)(S(=O)(=O)c2ccc(Cl)cc2)CC1)C(F)(F)F (stereo not shown),"cell-free assay, competition with immobilised ligand",1 µM,87
Cc1cnn2ncc(-c3ccnc(N(C)C)n3)c2c1,binding,1 µM,94
O=C1NC(c2ccccn2)Sc2ccccc21 (stereo not shown),"cell-free assay, competition with immobilised ligand",1 µM,92
N[C@H]1CCN(c2nccc(-c3cnn4ncccc34)n2)C1,binding,1 µM,100
Cc1cnc(Nc2ccc(C(=O)N3CCC(N4CCCC4)CC3)cc2)nc1-c1cc2ccccc2s1,"binding, competition with immobilised ligand",1 µM,30
CCC(=O)N[C@H]1CC[C@@H](C(=O)N(C)c2ccc(-c3nc4ccccc4o3)cc2)C1,"cell-free assay, competition with immobilised ligand",1 µM,100
